From ChEMBL document CHEMBL3608239, “Identification and optimisation of a 4',5-bisthiazole series of selective phosphatidylinositol-3 kinase alpha inhibitors” (Bioorg Med Chem Lett, 2015)

Key:
[1] = Permeability of the compound from apical to basolateral side in human Caco2 cells; assay type: ADME, cell-based; conditions: Caco-2, read-out: permeability
[2] = Permeability of the compound from basolateral to apical side in human Caco2 cells; assay type: ADME, cell-based; conditions: Caco-2, read-out: permeability
[3] = Plasma concentration in athymic nude mouse at 10 mg/kg, iv after 2 hrs; assay type: ADME, organism-based
Summary of the method: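 Female athymic nude mice, conscious, with free access to food, given a bolus intravenous dose of 10 mg kg-1. Plasma levels measured 1 and 2 h after dosing.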

[4] = Oral bioavailability in Sprague-Dawley rat at 3 mg/kg; assay type: ADME, organism-based; conditions: in vivo
Summary of the method: (§1)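 Female Sprague-Dawley rats, conscious, permanently cannulated, with free access to food. Dosed 1.0 mg kg-1 intravenously or 3.0 mg kg-1 orally as a suspension. Blood levels followed from 5 min to 48 h after dosing.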

Rattus norvegicus = test: Volume of distribution in Sprague-Dawley rat at 3 mg/kg, po; assay type: ADME, organism-based; conditions: in vivo; summary of the method: as §1

| Compound | Papp A→B [1] [×10⁻⁶ cm/s] | Papp B→A [2] [×10⁻⁶ cm/s] | concentration at 2 h [3] [nM] | bioavailability [4] [%] | Vd (Rattus norvegicus) [L/kg] |
| --- | --- | --- | --- | --- | --- |
| Cc1nc(NC(=O)N2CCC[C@H]2C(N)=O)sc1-c1ccc(S(C)(=O)=O)c(F)c1 | 1.4 | 7.7 | – | – | – |
| Cc1nc(NC(=O)N2CCC[C@@]2(C)C(N)=O)sc1-c1csc(C(C)(C)C)n1 | 14.5 | 17.4 | < 50 | – | – |
| Cc1nc(NC(=O)N2CC[C@H](C)[C@H]2C(N)=O)sc1-c1csc(C(C)(C)C)n1 | 11.1 | 17.4 | – | – | – |
| Cc1nc(NC(=O)N2CC[C@H](O)[C@H]2C(N)=O)sc1-c1csc(C(C)(C)C)n1 | 0.9 | 12.4 | – | – | – |
| Cc1nc(NC(=O)N2C[C@H](F)C[C@H]2C(N)=O)sc1-c1csc(C(C)(C)C)n1 | 5.5 | 20.7 | – | – | – |
| Cc1nc(NC(=O)N2C[C@H](O)C[C@H]2C(N)=O)sc1-c1csc(C(C)(C)C)n1 | 0.7 | 8.4 | – | – | – |
| Cc1nc(NC(=O)N2C[C@@H](O)C[C@H]2C(N)=O)sc1-c1csc(C(C)(C)C)n1 | 1.2 | 20.8 | – | – | – |
| Cc1nc(NC(=O)N2C[C@H](N(C)C)C[C@H]2C(N)=O)sc1-c1csc(C2(C)CC2)n1 | – | – | – | 59 | 3.3 |
